From ChEMBL document CHEMBL1121414, “Central nervous system activity of 7-substituted 1-azaphenoxathiin analogues and their oxidation products” (1980)

How the values were obtained:
Rattus norvegicus = assay: The compound was tested for antidepressant activity by its ability to inhibit muricidal intraperitoneally; type: functional; conditions: ip
Outline: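 Male Long-Evans rats (200–300 g), groups of five, given test drug ip as a methylcellulose suspension at an initial screening dose of 10 or 20 mg/kg. Mice were presented to the rats 30 min after dosing.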

Mus musculus = organism: Mus musculus; assay: The compound was tested for antidepressant activity by its ability to reverse tetrabenazine induced ptosis in mice, perorally; type: functional; conditions: po
Outline: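 Male albino CFI mice (18–22 g), groups of five, dosed po with test drug in methylcellulose suspension (initial screening dose 30 mg/kg). Tetrabenazine methanesulfonate 30 mg/kg was given ip 30 min later, and palpebral opening was scored after 30 min.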

| Structure (SMILES) | ED50 (Rattus norvegicus) | ED50 (Mus musculus) |
| --- | --- | --- |
| O=S1(=O)c2ccc(Cl)cc2Oc2cccnc21 | > 10 mg/kg | 18 mg/kg |
| FC(F)(F)c1ccc2c(c1)Oc1cccnc1S2 | > 10 mg/kg | 16 mg/kg |
| COc1ccc2c(c1)Oc1cccnc1S2(=O)=O | > 10 mg/kg | > 30 mg/kg |
| COc1ccc2c(c1)Oc1cccnc1S2 | > 10 mg/kg | > 30 mg/kg |
| O=S1(=O)c2ccc(NO)cc2Oc2cccnc21 | > 10 mg/kg | 2 mg/kg |
| O=S1(=O)c2ccc(Br)cc2Oc2cccnc21 | 7 mg/kg | 15 mg/kg |
| O=[N+]([O-])c1ccc2c(c1)Oc1cccnc1S2 | 7 mg/kg | > 30 mg/kg |
| NS(=O)(=O)c1ccc2c(c1)Oc1cccnc1S2 | 8 mg/kg | > 30 mg/kg |
| Brc1ccc2c(c1)Oc1cccnc1S2 | > 10 mg/kg | > 30 mg/kg |
| Clc1ccc2c(c1)Oc1cccnc1S2 | > 10 mg/kg | > 30 mg/kg |
| O=S1(=O)c2ccc(C(F)(F)F)cc2Oc2cccnc21 | 17 mg/kg | 1 mg/kg |
| O=[N+]([O-])c1ccc2c(c1)Oc1cccnc1S2(=O)=O | 12 mg/kg | 10 mg/kg |
| c1ccc2c(c1)Oc1cccnc1S2 | > 10 mg/kg | 8 mg/kg |
| O=S1(=O)c2ccccc2Oc2cccnc21 | > 10 mg/kg | 12 mg/kg |
| CN(C)CCCN1c2ccccc2CCc2ccccc21 [IMIPRAMINE] | 20 mg/kg | 2 mg/kg |
